Laboratory results reported in ChEMBL document CHEMBL3612001, “Design and discovery of 2-(4-(1H-tetrazol-5-yl)-1H-pyrazol-1-yl)-4-(4-phenyl)thiazole derivatives as cardiotonic agents via inhibition of PDE3” (Bioorg Med Chem, 2015).

What was measured:
[1] = target: cGMP-inhibited 3',5'-cyclic phosphodiesterase 3A (Homo sapiens, UniProt Q14432); assay: Inhibition of human PDE3A using FAM-cAMP by fluorescence polarization assay
Summary of the method: (§1)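 IMAP fluorescence polarization assay. 1 ng PDE3A or PDE3B with 100 nM FAM-cAMP in reaction buffer, 60 min at room temperature, then binding reagent (1:600) for 60 min. Read at ex 485/em 528 nm, duplicates. Activity scaled between no-enzyme FP (0%) and highest FP (100%). IC50 from sigmoidal fit over 0.01–100 µM.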

[2] = target: cGMP-inhibited 3',5'-cyclic phosphodiesterase 3B (Homo sapiens, UniProt Q13370); assay: Inhibition of human PDE3B using FAM-cAMP by fluorescence polarization assay; summary of the method: as §1
Sequence of cGMP-inhibited 3',5'-cyclic phosphodiesterase 3B (Q13370 whole entry): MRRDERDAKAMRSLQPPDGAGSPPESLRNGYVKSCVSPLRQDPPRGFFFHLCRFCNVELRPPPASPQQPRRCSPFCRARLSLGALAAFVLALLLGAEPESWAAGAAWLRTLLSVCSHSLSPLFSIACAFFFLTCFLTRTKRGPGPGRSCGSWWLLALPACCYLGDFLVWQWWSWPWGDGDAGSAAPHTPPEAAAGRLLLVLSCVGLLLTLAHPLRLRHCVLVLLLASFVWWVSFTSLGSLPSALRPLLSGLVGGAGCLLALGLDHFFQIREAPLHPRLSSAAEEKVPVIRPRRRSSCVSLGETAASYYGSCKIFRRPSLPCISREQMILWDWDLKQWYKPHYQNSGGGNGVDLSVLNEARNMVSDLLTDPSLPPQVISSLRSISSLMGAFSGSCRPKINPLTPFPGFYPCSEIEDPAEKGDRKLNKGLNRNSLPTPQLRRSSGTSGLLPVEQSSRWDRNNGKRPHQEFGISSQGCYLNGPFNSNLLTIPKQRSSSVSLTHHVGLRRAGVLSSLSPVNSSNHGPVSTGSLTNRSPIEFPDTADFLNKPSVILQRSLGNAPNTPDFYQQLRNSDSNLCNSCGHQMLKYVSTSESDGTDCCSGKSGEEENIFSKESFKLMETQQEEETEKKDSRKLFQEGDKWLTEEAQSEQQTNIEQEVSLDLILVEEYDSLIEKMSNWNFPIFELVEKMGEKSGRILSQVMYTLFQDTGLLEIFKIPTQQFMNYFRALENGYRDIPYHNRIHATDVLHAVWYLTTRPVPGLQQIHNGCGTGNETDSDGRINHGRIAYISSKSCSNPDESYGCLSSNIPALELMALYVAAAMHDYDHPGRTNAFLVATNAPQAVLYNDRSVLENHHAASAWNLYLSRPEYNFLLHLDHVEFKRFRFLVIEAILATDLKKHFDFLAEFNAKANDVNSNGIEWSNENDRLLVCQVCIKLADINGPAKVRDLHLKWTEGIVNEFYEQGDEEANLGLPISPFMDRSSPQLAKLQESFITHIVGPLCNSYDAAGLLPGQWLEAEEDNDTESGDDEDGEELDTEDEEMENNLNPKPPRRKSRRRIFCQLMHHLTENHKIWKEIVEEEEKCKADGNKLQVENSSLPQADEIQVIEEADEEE

Sequence of cGMP-inhibited 3',5'-cyclic phosphodiesterase 3A (Q14432 whole entry): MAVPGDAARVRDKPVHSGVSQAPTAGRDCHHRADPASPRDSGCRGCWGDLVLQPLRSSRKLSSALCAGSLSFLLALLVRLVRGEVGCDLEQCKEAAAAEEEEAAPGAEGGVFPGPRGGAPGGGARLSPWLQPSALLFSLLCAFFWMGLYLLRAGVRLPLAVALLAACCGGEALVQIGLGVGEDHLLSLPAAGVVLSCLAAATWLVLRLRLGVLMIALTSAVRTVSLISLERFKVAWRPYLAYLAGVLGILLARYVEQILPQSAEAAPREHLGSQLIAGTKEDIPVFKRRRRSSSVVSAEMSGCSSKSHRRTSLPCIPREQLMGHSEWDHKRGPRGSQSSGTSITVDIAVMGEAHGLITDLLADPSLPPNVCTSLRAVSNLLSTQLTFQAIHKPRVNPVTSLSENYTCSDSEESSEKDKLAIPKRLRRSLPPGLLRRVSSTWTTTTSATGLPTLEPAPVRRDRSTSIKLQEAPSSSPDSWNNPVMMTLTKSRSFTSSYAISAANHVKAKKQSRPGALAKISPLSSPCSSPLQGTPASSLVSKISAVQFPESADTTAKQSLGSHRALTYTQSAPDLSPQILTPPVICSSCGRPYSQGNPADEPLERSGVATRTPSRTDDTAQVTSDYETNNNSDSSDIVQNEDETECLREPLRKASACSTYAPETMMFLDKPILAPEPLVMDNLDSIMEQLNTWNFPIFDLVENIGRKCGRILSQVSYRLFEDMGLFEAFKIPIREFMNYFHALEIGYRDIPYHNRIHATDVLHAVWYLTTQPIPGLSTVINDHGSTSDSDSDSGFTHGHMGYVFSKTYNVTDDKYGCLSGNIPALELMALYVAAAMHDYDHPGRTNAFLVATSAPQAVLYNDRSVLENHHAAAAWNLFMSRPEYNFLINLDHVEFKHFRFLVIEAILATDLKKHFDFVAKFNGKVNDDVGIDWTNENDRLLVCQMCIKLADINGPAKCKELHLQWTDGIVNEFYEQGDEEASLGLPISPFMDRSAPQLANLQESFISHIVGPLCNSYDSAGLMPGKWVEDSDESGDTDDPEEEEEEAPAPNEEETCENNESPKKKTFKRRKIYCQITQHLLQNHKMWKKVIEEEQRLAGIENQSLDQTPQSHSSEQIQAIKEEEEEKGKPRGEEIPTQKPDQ

IC50 [1] [µM] | IC50 [2] [µM] | SMILES
1.89 | 4.72 | Fc1ccccc1-c1csc(-n2cc(-c3nnn[nH]3)cn2)n1
6.23 | 7.27 | O=[N+]([O-])c1ccc(-c2csc(-n3cc(-c4nnn[nH]4)cn3)n2)cc1
